The array DNA melting data of Ke et al. (doi:10.1101/2024.01.08.574731)

Assays:
[1] = folding enthalpy; higher = less favourable; fluorescence melt of hairpins on a sequencing array, two-state fit; details: sodium 0.088 M
Outline: (§1)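 Melting temperature and folding enthalpy were obtained by bootstrapped two-state fitting. Fits used Cy3 fluorescence of library hairpins with annealed Cy3 and quencher oligos on a sequenced MiSeq flow cell, imaged in 50 mM Na-HEPES pH 8.0, 25 mM NaCl in 2.5 °C steps up to 60 °C and normalised to pre-quench Cy3 and control constructs. Four replicates were combined by inverse-variance weighting, and fitted temperatures were raised by 9.35 °C to match UV melts.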

[2] = melting temperature; fluorescence melt of hairpins on a sequencing array, two-state fit, raised by 9.35 °C to match UV melts; details: sodium 0.088 M
Outline: as §1

Row | Sequence | folding enthalpy [1] [kcal/mol] | Tm [2] [°C]
1 | GATCCGCCGCGGATC ((((((...)))))) | -40.5 | 56.5
2 | GATTGGGGAAACCCAACC (.(((((....))))).) | -14.5 | 36.7
3 | CGGACGGAAACGTTTCCG ((((((....)))..))) | -12.5 | 46.4
4 | CGAATGAAAATTCG (((((....))))) | -22.5 | 48.1
5 | GATCAGAGGACTGATC ((((((....)))))) | -32.8 | 46.9
6 | GCACTAGGAAACTAGCGC ((.((((....)))).)) | -33.4 | 45.5
7 | CGAGGCGGAAACGCGTCG (((.(((....))).))) | -32.1 | 62.5
8 | GATTAAGGAAACTTAATC (((((((....))))))) | -31.3 | 45.5
9 | GACCCGCGAAAGCGTGTC (((.(((....))).))) | -24 | 52.6
10 | GATCCGAGCTCGGATC ((((((....)))))) | -37.3 | 63
11 | GAACCCGAAAGGGTTTC ((((((....))).))) | -12.1 | 56.9
12 | GCCGCTGGAAACAACGGC ((((.((....)).)))) | -37.1 | 54.3
13 | GTCCGCACGAAAGTGGAC (((..(((....)))))) | -19.6 | 47.1
14 | GATCAAACGATTGATC ((((((....)))))) | -25.3 | 39.9
15 | GCGATTAGTCGC ((((....)))) | -26.7 | 51.4
16 | GTGCCAGGAAACTGGTGC (..((((....))))..) | -26.2 | 48
17 | GCGTCGCCGAAAGGCCGC (((..(((....)))))) | -19.3 | 57.1
18 | GATCGTCAGCACGATC ((((((....)))))) | -27.8 | 52.6
19 | GGATGAGGAAACCCATCC (((((.(....).))))) | -30.3 | 44.6
20 | GATCCCAGTGGGATC ((((((...)))))) | -40.6 | 60.8
21 | CGGAGCGGAAACGCGCCG (((.(((....))).))) | -27 | 68.6
22 | GATCGTGTTAACGATC ((((((....)))))) | -36 | 66.9
23 | GTCTTCGAAAGAATTGAC ((((((....)))..))) | -10.7 | 26.2

Row | Sequence | folding enthalpy [1] [kcal/mol] | Tm [2] [°C]
24 | AGAAACAGAAATGGTTCT ((((.((....)).)))) | -22.8 | 33.1
25 | GATCCATTGTGGATC ((((((...)))))) | -38.8 | 51.7
26 | GTTAAGGGAAACCTTAGC (.(((((....))))).) | -23.4 | 34.8
27 | GCCAGGGGAAACCCTGAC (.(((((....))))).) | -15.4 | 47.6
28 | GGATCCCGAAAGGGTCC (((.(((....)))))) | -27.8 | 60.1
29 | GATTTAGGAAACTGAATC ((((.((....)).)))) | -26.4 | 33.1
30 | GGTCCCTCGAAAGAGACC (((..(((....)))))) | -17.1 | 34.8
31 | GGCTTCGGAAACGAGGTC (.(.(((....))).).) | -26.3 | 39.3
32 | GAGGACGAAAGTCGACTC ((((((....)))..))) | -14.9 | 40.6
33 | CTGGTGAAAACCAG (((((....))))) | -20.3 | 52.8
34 | GGGCGTGCGAAAGCACCC (((..(((....)))))) | -13 | 54.4
35 | GGCCCGGCGAAAGCCGCC (((..(((....)))))) | -7.68 | 37
36 | GGAAAAGGAAACTTTTTC (.(((((....))))).) | -20.6 | 33
37 | GACGTAGAAATACGTC ((((((....)))))) | -38.5 | 55
38 | GCACCGCGAAAGCGCAGC ((..(((....)))..)) | -9.35 | 38.4
39 | GATCCGGACCGGATC ((((((...)))))) | -34.6 | 57.3
40 | GGTGGAGGAAACTCTACC (((.(((....))).))) | -35.8 | 48
41 | GCACCCACGAAAGTGTGC (((..(((....)))))) | -19 | 45.4
42 | GAGGGACGAAAGTCACTC (((.(((....))).))) | -31.2 | 65.6
43 | GCGGCCCTCCGC ((((....)))) | -26.5 | 59.6
44 | GTCCATGGAAACATAGAC (((.(((....))).))) | -17.3 | 30.1
45 | GTCGTCGAAAGACTAGAC ((((((....)))..))) | -18.4 | 42.5
46 | GTCCTGGGAAACCAGGAC (((((((....))))))) | -36 | 66.7

Row | Sequence | folding enthalpy [1] [kcal/mol] | Tm [2] [°C]
47 | GGCACCGAAAGGTTAGCC ((((((....)))..))) | -28.9 | 50.8
48 | GCTTTTGCGAAAGCAAGC (((..(((....)))))) | -10.3 | 35
49 | GCTACATCGAAAGATAGC (((..(((....)))))) | -16.7 | 33.8
50 | GGCAATCGAAAGATAGCC (((.(((....))).))) | -31.8 | 52.7
51 | GATCGACTTTTCGATC ((((((....)))))) | -35.1 | 51.6
52 | GAATCCGAAAGGACTTC ((((((....))).))) | -19.4 | 35.8
53 | GGCTAGGAAACTAGCC ((((((....)))))) | -34.8 | 60.4
54 | GAAGGGCGAAAGCCATTC (((.(((....))).))) | -22.2 | 57.1
55 | CGCACGGAAACGTGTGCG ((((((....)))..))) | -17.6 | 57.5
56 | GATCGATGAGTCGATC ((((((....)))))) | -41.6 | 55.5
57 | GAACTCGGAAACGAGTTC (((((((....))))))) | -40.9 | 67
58 | GTGTCTGGAAACAAACAC ((((.((....)).)))) | -21.6 | 33.2
59 | GATCAGAACCCTGATC ((((((....)))))) | -39.8 | 47
60 | GATCTATGGGTAGATC ((((((....)))))) | -33.2 | 45.6
61 | GAACCTGGAAACAGGCTC ((.((((....)))).)) | -18.9 | 40
62 | GCTTTAGGAAACTGAAGC ((((.((....)).)))) | -30.1 | 42.4
63 | GAAACCCGAAAGGGTTC (((.(((....)))))) | -10.2 | 51.5
64 | GATCTCAGCTGAGATC ((((((....)))))) | -46.8 | 54.9
65 | GTGTCCGAAAGGAACAC ((((((....))).))) | -30 | 52.8
66 | GAGCACGAAAGTGCCTC ((((((....))).))) | -10.4 | 51.2
67 | CGACGCGGAAACGCTCG (((.(((....)))))) | -21.8 | 49.3
68 | GATCGAGGGCTCGATC ((((((....)))))) | -46.3 | 53.5
69 | GATCAGAGATCTGATC ((((((....)))))) | -24.3 | 50.1
